Screens (PubChem BioAssay)
This is a sample that favours compounds with a hit; in the whole collection about 1.9% have one here.
CSN deneddyl inh: inhibitors of CSN-mediated cullin deneddylation, primary screen, biochemical, fluorescence polarization, uHTS. COP9 signalosome complex subunit 5 (Homo sapiens), Q92905. 360,000 tested, 0.38% active. Purified CSN, SCF-Nedd8-OG deneddylation. AID 651999, 2013. inhibition, % at 12.5 µM;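 active = pattern-corrected inhibition above about 35%, with an unprinted fluorescence ratio check between 0.5 and 1.5, limit read from the data, passing the limit was not always enough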;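 note: 0% = enzyme with substrate and 100% = substrate without enzyme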
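Assay system: purified human Csn5 enzyme expressed in HEK293T cells; Input: 0.24 nM Csn5 enzyme, final concentration; Reagent: 10 nM SCFSkp2-Nedd8OG; Compound dosing: 12.5 µM single point; Times: reaction 90 min, room temperature; Technique: fluorescence polarization readout.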
STEP inh: STEP phosphatase inhibitors, primary screen, biochemical, fluorescence intensity, uHTS. 360,000 tested, 0.25% active. recombinant STEP, OMFP fluorogenic substrate. inhibition, % at 20 µM. AID 588621, 2011. Tyrosine-protein phosphatase non-receptor type 5 (Homo sapiens), P54829;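 active = inhibition at 20 µM, scaled per plate between control wells, above about 37%, limit read from the data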;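 note: 0% = DMSO with enzyme and substrate and 100% = substrate only without enzyme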
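Test system: STEP tyrosine phosphatase / Reagent: OMFP at 25 µM / Doses: 20 µM, 1% DMSO / Read-out: percent inhibition scaled to no-enzyme and uninhibited-enzyme controls, plate-pattern corrected / Detection: FITC-channel fluorescence of OMFP product / Medium: Bis-Tris buffer pH 6.0, 2.5 mM DTT, 0.005% Tween 20 / Schedule: 20 min at room temperature, dark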
SUMO1-SIM PPI: modulators of SUMO1 protein-protein interactions, primary screen, biochemical, uHTS. 360,000 tested, 0.33% active. inhibition, % at 20 µM. SUMO1 binding to a labelled peptide, TR-FRET, 1 h; in the data active = inhibition above about 37%
Scp-1 inhibitor: Scp-1 phosphatase inhibitors, primary screen, biochemical, colorimetric, uHTS. Carboxy-terminal domain RNA polymerase II polypeptide A small phosphatase 1 (Homo …. Recombinant Scp1, phosphopeptide, malachite green phosphate absorbance. inhibition, % at 20 µM. 340,000 tested, 0.88% active. AID 493091, 2011;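 active = inhibition above about 50% at 20 µM, limit read from the data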;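 note: plate controls were DMSO wells with enzyme for no effect and wells lacking enzyme for full effect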
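Material: truncated SCP-1 phosphatase (76-261aa) / Buffer or medium: 50 mM Tris acetate pH 5.5, 0.005% Tween-20, 10 mM MgCl2 / Compound dosing: one concentration, 20 µM, with 1.0% DMSO / Incubation: 45 min room-temperature reaction, 5 min colour, 30 min stabiliser / Detection: colorimetric free-phosphate detection, absorbance 630 nm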
LMPTP block: LMPTP phosphatase inhibitors, primary screen, biochemical, fluorescence intensity, uHTS | Low molecular weight phosphotyrosine protein phosphatase (Homo sapiens), P24666 | inhibition, % at 20 µM | 360,000 tested, 0.22% active | recombinant LMPTP-A, OMFP fluorogenic substrate;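 active = compounds that cut the enzyme signal by at least half of the control window in the single-dose screen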;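 note: plate controls were DMSO wells with enzyme plus substrate for no effect and substrate without enzyme for full effect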
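Material: LMPTP-A; amount: 0.625 nM enzyme; doses: single 20 µM dose; times: reaction 50 min, room temperature, dark; technique: fluorescence intensity of OMFP turnover product; benchmarks: no-enzyme and uninhibited controls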
DNMT1 inh: human DNMT1 methyltransferase inhibitors, primary screen, biochemical, molecular beacon, fluorescence, HinP1I cleavage, uHTS; DNA (cytosine-5)-methyltransferase 1 (Homo sapiens), P26358; inhibition (reported as % activation of signal), % at 10 µM; 360,000 tested, 0.83% active; AID 588458, 2011; in the data active = inhibition above about 50%
Numbers without * were called inactive; x = not tested or not shown.

SMILES	CSN deneddyl inh	STEP inh	SUMO1-SIM PPI	Scp-1 inhibitor	LMPTP block	DNMT1 inh
Nc1ccc2c(c1Cl)C(=O)c1ccc(N)c(Cl)c1C2=O	49	99*	109*	90*	82*	81*
CC(C)CC(NC(=O)C1CCCCC1)C(=O)NC(C)c1ccccc1 (stereo not drawn)	-2	1	2	-2	-2	4
COc1ccc(NS(=O)(=O)c2ccc(C(=O)NCC3(N4CCOCC4)CCCCC3)cc2)cc1	0	0	40*	0	0	-4
COc1ccc(Nc2nc(N)nc(CSC(=S)N3CCN(C)CC3)n2)cc1	0	1	50*	-6	-1	1
CCOc1cc([N+](=O)[O-])cc2c1C(=O)Nc1ccccc1O2	43*	-4	-17	0	1	-3
C#CCOc1ccc(/C=C2/C(=O)N(c3ccc(S(N)(=O)=O)cc3)N=C2C)cc1OC	3	7	26	x	24	39
O=C1c2ccccc2C(=O)c2c([N+](=O)[O-])ccc(O)c21	-2	32	3	67*	8	48
COc1ccc(N2CC(C(=O)N3CCC(c4nc5ccccc5[nH]4)CC3)CC2=O)cc1 (stereo not drawn)	5	0	6	0	0	-5
Cc1cccc(N2CCN(C(=O)CN3C(=O)NC(C)(C4CC4)C3=O)CC2)c1C (stereo not drawn)	1	1	45*	0	1	47
COC(=O)c1cccc(Nc2nc(-c3ccncc3)nc3ccccc23)c1	3	13	61*	-2	6	-6
Cc1ccc(NC(=O)CCN2CCN(CCO)CC2)cc1Br	1	1	52*	-8	-2	1
Nc1cc(C(=O)O)c(N)c2c1C(=O)c1ccccc1C2=O	-24	8	33	82*	8	17
Clc1ccc(NNc2ccnc3cc(Cl)ccc23)cc1	11	-3	0	24	1	14
Cc1ccc(S(=O)(=O)c2c(N)n(CCC(C)C)c3nc4ccccc4nc23)cc1	29	2	42*	-1	6	29
O=C(COc1ccccc1)N[C@@H]1c2ccccc2CC[C@@H]1O	57*	-2	5	-1	-1	-2
Cc1ccc2nc(/C(C#N)=C\c3cc(O)ccc3[N+](=O)[O-])[nH]c2c1	-10	-1	-7	1	0	-10
CSc1ccc(C2NC(=O)c3c(sc4c3CCN(C)C4)N2)cc1 (stereo not drawn)	46*	-12	-18	-5	0	-15
COc1cc(/C=C2/C(=N)N3C(c4ccccc4)=CSC3=NC2=O)ccc1OCC(=O)O	4	0	-3	16	1	5
O=C(O)c1ccc(NC2=C/C(=N/S(=O)(=O)c3ccccc3)c3ccccc3C2=O)cc1	30	3	62*	-9	7	70*
C=CCN(CC=C)Cc1c(C)[nH]c2ccc(C(=O)OCC)cc2c1=O	6	2	0	-3	0	0
CC(=O)Nc1ccc(S(=O)(=O)N2CCN(S(=O)(=O)c3ccc(F)c(F)c3F)CC2)cc1	-1	-2	-1	-4	-3	-12
COc1cc(OC)cc(C(=O)/C=C2\Sc3ccccc3N2C)c1	4	0	-4	-6	0	4
COc1cc(Cc2nc3ccccc3n2C(C)c2nc3ccccc3[nH]2)cc(OC)c1 (stereo not drawn)	4	x	-2	x	0	x
Cc1cc(C)c2nc(C)cc(N/N=C/c3ccc(O)cc3)c2c1	4	4	30	-5	69*	62*
Cc1ccc(C(=O)N/C(=C\c2cccs2)C(=O)NCCCN2CCOCC2)cc1	0	-1	-7	8	-2	-2
